Data: ChEMBL document CHEMBL1159121, “Synthesis, in vitro structure-activity relationship, and in vivo studies of 2-arylthiazolidine-4-carboxylic acid amides as anticancer agents” (Bioorg Med Chem, 2010)

Key:
HOP-62 = experiment: Growth inhibition of human HOP62 cells; type: functional
NCI-H23 = experiment: Growth inhibition of human NCI-H23 cells; type: functional
NCI-H322M = experiment: Growth inhibition of human NCI-H322M cells; type: functional
NCI-H460 = experiment: Growth inhibition of human NCI-H460 cells; type: functional
NCI-H522 = experiment: Growth inhibition of human NCI-H522 cells; type: functional
COLO 205 = experiment: Growth inhibition of human COLO205 cells; type: functional
HCC 2998 = experiment: Growth inhibition of human HCC2998 cells; type: functional
HCT-116 = experiment: Growth inhibition of human HCT116 cells; type: functional
HCT-15 = experiment: Growth inhibition of human HCT15 cells; type: functional
SW-620 = experiment: Growth inhibition of human SW620 cells; type: functional
SF-268 = experiment: Growth inhibition of human SF268 cells; type: functional
SF-295 = experiment: Growth inhibition of human SF295 cells; type: functional
SF-539 = experiment: Growth inhibition of human SF539 cells; type: functional
SNB-19 = experiment: Growth inhibition of human SNB19 cells; type: functional
SNB-75 = experiment: Growth inhibition of human SNB75 cells; type: functional
LOX IMVI = experiment: Growth inhibition of human LOXIMVI cells; type: functional
M14 = experiment: Growth inhibition of human M14 cells; type: functional
SK-MEL-28 = experiment: Growth inhibition of human SK-MEL-28 cells; type: functional
SK-MEL-5 = experiment: Growth inhibition of human SK-MEL-5 cells; type: functional
UACC-257 = experiment: Growth inhibition of human UACC257 cells; type: functional
UACC-62 = experiment: Growth inhibition of human UACC62 cells; type: functional
IGROV-1 = experiment: Growth inhibition of human IGROV1 cells; type: functional
OVCAR-4 = experiment: Growth inhibition of human OVCAR4 cells; type: functional
OVCAR-5 = experiment: Growth inhibition of human OVCAR5 cells; type: functional
OVCAR-8 = experiment: Growth inhibition of human OVCAR8 cells; type: functional
786-0 = experiment: Growth inhibition of human 786-0 cells; type: functional
ACHN = experiment: Growth inhibition of human ACHN cells; type: functional
RXF 393 = experiment: Growth inhibition of human RXF393 cells; type: functional
SN12C = experiment: Growth inhibition of human SN12C cells; type: functional
TK-10 = experiment: Growth inhibition of human TK10 cells; type: functional
DU-145 = experiment: Growth inhibition of human DU145 cells; type: functional
NCI/ADR-RES = experiment: Growth inhibition of human NCI/ADR-RES cells; type: functional
MDA-MB-231 = experiment: Growth inhibition of human MDA-MB-231 cells; type: functional
MDA-MB-435 = experiment: Growth inhibition of human MDA-MB-435 cells; type: functional
[1] = Antiproliferative activity against human WM164 cells after 48 hrs by SRB assay; type: functional, cell-based; conditions: WM164, 48 h
Method in brief: (§1)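 Melanoma lines and control fibroblasts grown at 37 °C, 5% CO2, then exposed to a wide concentration range for 48 h in round-bottom 96-well plates. Fixed with 10% TCA, stained with SRB, protein read at 560 nm. IC50 (50% growth inhibition versus untreated) obtained by nonlinear regression.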

[2] = Cytotoxicity against human fibroblasts after 48 hrs by SRB assay; type: cell-based; conditions: Fibroblast; method in brief: as §1
RH7777 = experiment: Cytotoxicity against rat RH7777 cells after 96 hrs by SRB assay; type: cell-based; conditions: RH7777, 96 h
Method in brief: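 Prostate lines in RPMI1640/10% FBS; RH7777 in DMEM/10% FBS. Cells TCA-fixed, stained with 0.4% SRB, absorbance read at 540 nm. IC50 from nonlinear regression of % survival against concentration.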

CCRF-CEM = experiment: Growth inhibition of human CCRF-CEM cells; type: functional
MOLT-4 = experiment: Growth inhibition of human MOLT4 cells; type: functional
[3] = Growth inhibition of human […] cells; type: functional
EKVX = experiment: Growth inhibition of human EKVX cells; type: functional
[4] = read-out: LC50 (the source's name)

Q: Which results are given for CCCCCCCCCCCCCCCCNC(=O)[C@@H]1CSC(c2ccc(NC(C)=O)cc2)N1 (mixture of isomers)?
A: GI50 (HOP-62): 200 nM; TGI (HOP-62): 380 nM; CC50 (HOP-62; [4]): 700 nM; GI50 (NCI-H23): 320 nM; TGI (NCI-H23): 1050 nM; CC50 (NCI-H23; [4]): 4.86 µM; GI50 (NCI-H322M): 280 nM; TGI (NCI-H322M): 850 nM; CC50 (NCI-H322M; [4]): 3.22 µM; GI50 (NCI-H460): 190 nM; TGI (NCI-H460): 390 nM; CC50 (NCI-H460; [4]): 790 nM; GI50 (NCI-H522): 3.81 µM; TGI (NCI-H522): 20.7 µM; CC50 (NCI-H522; [4]): > 100 µM; GI50 (COLO 205): 1910 nM; CC50 (COLO 205; [4]): > 100 µM; GI50 (HCC 2998): 440 nM; TGI (HCC 2998): 1810 nM; CC50 (HCC 2998; [4]): 4.58 µM; GI50 (HCT-116): 180 nM; TGI (HCT-116): 330 nM; CC50 (HCT-116; [4]): 600 nM; GI50 (HCT-15): 1000 nM; TGI (HCT-15): 3.22 µM; CC50 (HCT-15; [4]): 11.9 µM; GI50 (SW-620): 210 nM; TGI (SW-620): 430 nM; CC50 (SW-620; [4]): 890 nM; GI50 (SF-268): 160 nM; TGI (SF-268): 310 nM; CC50 (SF-268; [4]): 600 nM; GI50 (SF-295): 280 nM; TGI (SF-295): 1060 nM; CC50 (SF-295; [4]): 4.09 µM; GI50 (SF-539): 260 nM; TGI (SF-539): 700 nM; CC50 (SF-539; [4]): 2810 nM; GI50 (SNB-19): 190 nM; TGI (SNB-19): 400 nM; CC50 (SNB-19; [4]): 820 nM; GI50 (SNB-75): 180 nM; TGI (SNB-75): 330 nM; CC50 (SNB-75; [4]): 580 nM; GI50 (LOX IMVI): 140 nM; TGI (LOX IMVI): 300 nM; CC50 (LOX IMVI; [4]): 830 nM; GI50 (M14): 170 nM; TGI (M14): 330 nM; CC50 (M14; [4]): 620 nM; GI50 (SK-MEL-28): 130 nM; TGI (SK-MEL-28): 260 nM; CC50 (SK-MEL-28; [4]): 520 nM; GI50 (SK-MEL-5): 750 nM; TGI (SK-MEL-5): 2130 nM; CC50 (SK-MEL-5; [4]): 5.13 µM; GI50 (UACC-257): 1480 nM; TGI (UACC-257): 3.16 µM; CC50 (UACC-257; [4]): 6.71 µM; GI50 (UACC-62): 1080 nM; TGI (UACC-62): 2330 nM; CC50 (UACC-62; [4]): 50.2 µM; GI50 (IGROV-1): 170 nM; TGI (IGROV-1): 340 nM; CC50 (IGROV-1; [4]): 650 nM; GI50 (OVCAR-4): 230 nM; TGI (OVCAR-4): 490 nM; CC50 (OVCAR-4; [4]): 120 nM; GI50 (OVCAR-5): 200 nM; TGI (OVCAR-5): 370 nM; CC50 (OVCAR-5; [4]): 670 nM; GI50 (OVCAR-8): 280 nM; TGI (OVCAR-8): 730 nM; CC50 (OVCAR-8; [4]): > 100 µM; GI50 (786-0): 220 nM; TGI (786-0): 420 nM; CC50 (786-0; [4]): 770 nM; GI50 (ACHN): 210 nM; TGI (ACHN): 470 nM; CC50 (ACHN; [4]): 1100 nM; GI50 (RXF 393): 200 nM; TGI (RXF 393): 350 nM; CC50 (RXF 393; [4]): 620 nM; GI50 (SN12C): 350 nM; TGI (SN12C): 510 nM; CC50 (SN12C; [4]): 740 nM; GI50 (TK-10): 650 nM; TGI (TK-10): 2110 nM; CC50 (TK-10; [4]): 5.4 µM; GI50 (DU-145): 270 nM; TGI (DU-145): 630 nM; CC50 (DU-145; [4]): 2150 nM; GI50 (NCI/ADR-RES): 250 nM; TGI (NCI/ADR-RES): 520 nM; CC50 (NCI/ADR-RES; [4]): 170 nM; GI50 (MDA-MB-231): 180 nM; TGI (MDA-MB-231): 320 nM; CC50 (MDA-MB-231; [4]): 590 nM; GI50 (MDA-MB-435): 150 nM; TGI (MDA-MB-435): 300 nM; CC50 (MDA-MB-435; [4]): 600 nM; IC50 [1]: 1100 nM; IC50 [2]: 16 µM; IC50 (RH7777): 6.8 µM; GI50 (CCRF-CEM): 120 nM; TGI (CCRF-CEM): 400 nM; CC50 (CCRF-CEM; [4]): 13 µM; GI50 (MOLT-4): 150 nM; TGI (MOLT-4): 340 nM; CC50 (MOLT-4; [4]): 790 nM; GI50 [3]: 220 nM; TGI [3]: 560 nM; CC50 [3, 4]: > 100 µM; GI50 (EKVX): 300 nM; TGI (EKVX): 880 nM; CC50 (EKVX; [4]): 4.11 µM
